For 5 molecules, Activity and EC50 results are on record in ChEMBL document CHEMBL1138113, “The design and synthesis of YC-1 analogues as probes for soluble guanylate cyclase” (Bioorg Med Chem Lett, 2006).

What all share (format): functional
The target in assay [1] is T1, Soluble guanylate cyclase (Homo sapiens) (UniProt Q02153+O75343+P33402+Q02108). Kind of assay: Ratio of activation of sGC by compound over that of control, in absence of carbon monooxide (basal activity 33+/-3 nmol/min/mg).
The target in assay [2] is T1, Soluble guanylate cyclase (Homo sapiens). Kind of assay: Ratio of activation of sGC by compound over that of control, in presence of carbon monooxide (basal activity 33+/-3 nmol/min/mg in absence of CO).
The target in assay [3] is Soluble guanylate cyclase (Homo sapiens, UniProt O75343+P33402+Q02108+Q02153). Kind of assay: Effect on YC-1 mediated activation of sGC in presence of carbon monoxide. A digest of the protocol: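 Purified sGC from a baculovirus/Sf9 expression system, measured with CO by end-point assay in 4% v/v DMSO across a range of YC-1 concentrations, with and without a fixed level of the test compound. Assays ran 2 min in triplicate, and errors are mean + range/2. EC50 came from a four-parameter logistic fit.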
Sequence of Soluble guanylate cyclase (Q02153 whole entry): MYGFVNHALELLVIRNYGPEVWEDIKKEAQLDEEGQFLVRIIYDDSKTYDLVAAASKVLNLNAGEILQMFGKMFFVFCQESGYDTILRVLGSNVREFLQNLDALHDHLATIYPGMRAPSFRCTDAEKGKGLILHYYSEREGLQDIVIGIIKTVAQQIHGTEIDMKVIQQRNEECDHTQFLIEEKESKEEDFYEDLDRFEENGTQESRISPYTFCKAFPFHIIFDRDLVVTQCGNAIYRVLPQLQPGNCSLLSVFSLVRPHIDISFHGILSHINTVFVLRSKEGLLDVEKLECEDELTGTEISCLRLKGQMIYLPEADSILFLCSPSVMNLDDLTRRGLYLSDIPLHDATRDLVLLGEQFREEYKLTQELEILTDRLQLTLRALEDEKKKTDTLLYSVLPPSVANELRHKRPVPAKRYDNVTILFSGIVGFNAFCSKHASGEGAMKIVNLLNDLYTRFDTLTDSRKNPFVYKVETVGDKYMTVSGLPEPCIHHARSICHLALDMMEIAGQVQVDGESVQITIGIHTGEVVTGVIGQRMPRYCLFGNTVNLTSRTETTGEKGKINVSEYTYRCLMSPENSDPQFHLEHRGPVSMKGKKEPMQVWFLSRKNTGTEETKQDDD
Sequence of Soluble guanylate cyclase (O75343 whole entry): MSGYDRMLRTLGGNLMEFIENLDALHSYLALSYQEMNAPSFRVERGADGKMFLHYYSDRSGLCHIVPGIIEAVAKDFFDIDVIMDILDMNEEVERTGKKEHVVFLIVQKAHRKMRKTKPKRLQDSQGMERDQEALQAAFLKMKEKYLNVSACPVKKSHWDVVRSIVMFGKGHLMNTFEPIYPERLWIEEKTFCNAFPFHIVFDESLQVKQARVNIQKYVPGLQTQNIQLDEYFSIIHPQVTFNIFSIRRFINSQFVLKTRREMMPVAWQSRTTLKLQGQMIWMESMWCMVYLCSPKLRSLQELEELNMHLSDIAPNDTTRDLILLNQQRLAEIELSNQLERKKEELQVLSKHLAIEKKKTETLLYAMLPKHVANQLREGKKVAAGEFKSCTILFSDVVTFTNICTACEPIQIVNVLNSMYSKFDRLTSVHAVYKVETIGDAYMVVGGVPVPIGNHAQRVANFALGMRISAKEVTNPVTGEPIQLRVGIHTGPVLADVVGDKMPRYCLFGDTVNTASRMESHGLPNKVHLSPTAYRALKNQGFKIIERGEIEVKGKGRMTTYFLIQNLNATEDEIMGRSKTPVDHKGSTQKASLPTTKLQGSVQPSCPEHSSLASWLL
Sequence of Soluble guanylate cyclase (P33402 whole entry): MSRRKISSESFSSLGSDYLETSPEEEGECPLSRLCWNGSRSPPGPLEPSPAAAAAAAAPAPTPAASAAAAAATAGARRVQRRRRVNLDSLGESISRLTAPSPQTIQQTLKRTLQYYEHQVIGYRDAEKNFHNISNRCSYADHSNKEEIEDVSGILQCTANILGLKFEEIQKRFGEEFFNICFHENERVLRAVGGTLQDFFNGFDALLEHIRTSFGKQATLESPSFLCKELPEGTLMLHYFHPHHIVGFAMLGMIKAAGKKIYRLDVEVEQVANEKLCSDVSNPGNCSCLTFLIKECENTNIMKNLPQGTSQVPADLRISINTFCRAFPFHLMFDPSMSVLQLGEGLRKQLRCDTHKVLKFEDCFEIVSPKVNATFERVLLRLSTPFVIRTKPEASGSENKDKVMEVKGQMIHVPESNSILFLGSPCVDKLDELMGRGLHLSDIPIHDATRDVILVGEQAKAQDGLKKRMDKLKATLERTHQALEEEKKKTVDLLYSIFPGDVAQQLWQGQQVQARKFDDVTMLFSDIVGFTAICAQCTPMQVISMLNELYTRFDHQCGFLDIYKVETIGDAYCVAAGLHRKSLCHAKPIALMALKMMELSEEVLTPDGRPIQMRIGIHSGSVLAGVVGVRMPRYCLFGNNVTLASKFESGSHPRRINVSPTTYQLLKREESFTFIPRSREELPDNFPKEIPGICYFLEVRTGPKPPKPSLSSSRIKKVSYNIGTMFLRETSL
Sequence of Soluble guanylate cyclase (Q02108 whole entry): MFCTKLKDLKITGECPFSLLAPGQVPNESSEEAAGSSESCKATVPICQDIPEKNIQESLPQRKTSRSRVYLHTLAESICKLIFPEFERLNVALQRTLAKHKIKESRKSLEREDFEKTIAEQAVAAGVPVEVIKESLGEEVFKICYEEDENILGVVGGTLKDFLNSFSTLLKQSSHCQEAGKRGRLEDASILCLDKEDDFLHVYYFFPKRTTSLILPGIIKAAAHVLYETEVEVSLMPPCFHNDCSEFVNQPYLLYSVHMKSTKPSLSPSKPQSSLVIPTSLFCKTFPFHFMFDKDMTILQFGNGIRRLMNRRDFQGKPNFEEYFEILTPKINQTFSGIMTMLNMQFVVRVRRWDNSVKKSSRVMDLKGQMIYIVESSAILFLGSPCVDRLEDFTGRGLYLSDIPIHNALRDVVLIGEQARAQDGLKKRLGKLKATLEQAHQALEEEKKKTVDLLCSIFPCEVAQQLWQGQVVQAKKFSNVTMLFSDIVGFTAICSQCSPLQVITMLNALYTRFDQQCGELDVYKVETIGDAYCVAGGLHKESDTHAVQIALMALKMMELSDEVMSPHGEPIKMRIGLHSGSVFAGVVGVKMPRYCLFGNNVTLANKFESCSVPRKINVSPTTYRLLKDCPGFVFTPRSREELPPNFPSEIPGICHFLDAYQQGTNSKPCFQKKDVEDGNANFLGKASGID

`OCc1ccc(-c2nn(Cc3ccccc3)c3ccccc23)o1`: the values for the Activity in assay [1] and in assay [2] were 9.2 and 139, respectively.

For `[N-]=[N+]=Nc1cccc(Cn2nc(-c3ccc(CO)o3)c3ccccc32)c1`, the Activity in assay [1] amounted to 2; in assay [2] it was 7.1.

As a reminder, the EC50 is the concentration that produces a half-maximal response. With `[N-]=[N+]=Nc1ccc2c(-c3ccc(CO)o3)nn(Cc3ccccc3)c2c1`, the EC50 in assay [3] is 21.9 µM. Further, the Activity in assay [1] was 3.4; in assay [2] it was 29.

Take `[N-]=[N+]=Nc1ccc(Cn2nc(-c3ccc(CO)o3)c3ccccc32)cc1`: the Activity in assay [1] stood at 4.7; in assay [2], 20.3.

As for `[N-]=[N+]=Nc1ccc2c(c1)c(-c1ccc(CO)o1)nn2Cc1ccccc1`, the Activity was found to be 1.7 in assay [1] and 4.4 in assay [2].
